Assay results: paper PMC8569940 (European journal of medicinal chemistry, 2020)

Tests used:
[1] = test system: Kunming mice; experiment: Acute toxicity study, single intraperitoneal dose; type: in vivo
In short: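 Kunming mice, four groups of 8 (half male, half female), each given one intraperitoneal injection of test compound at 10, 20 or 40 mg/kg or vehicle. Mortality and clinical signs in eyes, skin and fur recorded. Body weights measured daily after treatment. Mice dissected to check for ascites and liver volume.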

[2] = biological target: JAK2 (Homo sapiens, UniProt O60674); experiment: Enzyme inhibition JAK2; type: biochemical
[3] = biological target: MAPK10 (Homo sapiens, UniProt P53779); experiment: Enzyme inhibition MAPK10; type: biochemical; details: tested at 100 μM
[4] = test system: 4T1 tumor; experiment: In vivo antitumor effect, orthotopic 4T1 tumor-bearing mice; details: 2 mg/kg, in comparison with the control group
[5] = biological target: T1, AURKA (Homo sapiens, UniProt O14965); experiment: Enzyme inhibition AURKA; type: biochemical; details: tested at 100 μM
T1 sequence (O14965 1-403): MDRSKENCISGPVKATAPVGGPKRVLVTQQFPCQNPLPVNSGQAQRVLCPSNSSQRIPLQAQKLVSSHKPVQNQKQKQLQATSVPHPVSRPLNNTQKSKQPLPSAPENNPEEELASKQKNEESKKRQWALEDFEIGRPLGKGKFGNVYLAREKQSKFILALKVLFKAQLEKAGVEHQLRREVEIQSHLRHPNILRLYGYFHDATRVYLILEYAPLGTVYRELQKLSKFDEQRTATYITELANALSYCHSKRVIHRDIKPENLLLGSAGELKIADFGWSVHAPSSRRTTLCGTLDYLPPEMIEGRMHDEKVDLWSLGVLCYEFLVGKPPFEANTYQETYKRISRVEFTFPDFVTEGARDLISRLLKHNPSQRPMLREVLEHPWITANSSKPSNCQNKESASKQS

[6] = test system: MDA-MB-231 cells; experiment: Apoptosis detection assay; type: cell-based, human
In short: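 MDA-MB-231 cells seeded at 5 × 10^5 cells/mL in six-well plates. Treated with test compound at different concentrations for 24 h (48 h per results text); combretastatin A4 as positive control. Cells trypsinised, washed twice in cold PBS, resuspended in binding buffer, then stained with annexin V-FITC 15 min at room temperature. PI added for a further 15 min in the dark. Read by flow cytometry.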

[7] = female mice, highest dose group (40 mg/kg)

Sequence of JAK2 (O60674 whole entry): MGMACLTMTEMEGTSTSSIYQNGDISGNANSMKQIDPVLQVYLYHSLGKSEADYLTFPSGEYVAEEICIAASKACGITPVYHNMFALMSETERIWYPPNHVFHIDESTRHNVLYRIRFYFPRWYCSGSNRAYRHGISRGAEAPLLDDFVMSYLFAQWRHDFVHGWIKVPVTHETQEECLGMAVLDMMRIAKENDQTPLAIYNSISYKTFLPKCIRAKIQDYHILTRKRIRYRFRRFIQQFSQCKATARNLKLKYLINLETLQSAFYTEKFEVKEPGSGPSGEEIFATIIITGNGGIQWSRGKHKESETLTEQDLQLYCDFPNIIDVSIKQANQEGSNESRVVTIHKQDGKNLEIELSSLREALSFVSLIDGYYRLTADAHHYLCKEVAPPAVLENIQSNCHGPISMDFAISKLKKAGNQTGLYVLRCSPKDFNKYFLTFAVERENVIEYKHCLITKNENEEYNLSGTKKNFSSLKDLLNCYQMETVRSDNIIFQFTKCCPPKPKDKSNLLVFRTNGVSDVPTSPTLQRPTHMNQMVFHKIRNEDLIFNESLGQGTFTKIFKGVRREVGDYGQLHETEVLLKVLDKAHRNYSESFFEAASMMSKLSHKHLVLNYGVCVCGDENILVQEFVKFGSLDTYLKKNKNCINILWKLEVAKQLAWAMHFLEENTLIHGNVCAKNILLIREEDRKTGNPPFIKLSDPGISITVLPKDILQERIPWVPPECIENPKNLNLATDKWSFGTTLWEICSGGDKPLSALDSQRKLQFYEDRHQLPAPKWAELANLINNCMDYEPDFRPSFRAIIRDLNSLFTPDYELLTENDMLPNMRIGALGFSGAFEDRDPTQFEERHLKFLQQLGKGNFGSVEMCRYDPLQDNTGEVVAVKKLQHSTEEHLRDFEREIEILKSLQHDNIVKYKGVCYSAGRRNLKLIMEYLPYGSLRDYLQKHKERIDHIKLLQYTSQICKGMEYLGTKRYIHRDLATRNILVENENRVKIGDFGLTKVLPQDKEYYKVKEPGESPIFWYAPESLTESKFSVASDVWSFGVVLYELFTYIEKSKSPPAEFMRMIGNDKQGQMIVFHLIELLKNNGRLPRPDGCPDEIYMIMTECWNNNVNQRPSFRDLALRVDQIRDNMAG
Sequence of MAPK10 (P53779 whole entry): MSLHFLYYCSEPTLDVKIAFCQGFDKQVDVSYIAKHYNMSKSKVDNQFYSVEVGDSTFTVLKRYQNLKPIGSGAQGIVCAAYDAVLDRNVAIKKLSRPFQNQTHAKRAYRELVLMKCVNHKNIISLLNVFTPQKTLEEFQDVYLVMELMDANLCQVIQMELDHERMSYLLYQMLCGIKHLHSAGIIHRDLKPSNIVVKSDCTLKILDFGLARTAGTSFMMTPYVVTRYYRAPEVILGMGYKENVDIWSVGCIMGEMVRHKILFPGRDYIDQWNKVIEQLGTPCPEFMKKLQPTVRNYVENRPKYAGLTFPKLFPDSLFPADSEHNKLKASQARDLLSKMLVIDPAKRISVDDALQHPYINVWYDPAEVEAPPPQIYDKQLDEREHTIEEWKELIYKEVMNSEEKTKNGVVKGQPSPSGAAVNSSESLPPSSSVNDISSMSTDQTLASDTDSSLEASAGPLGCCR

O=C1C=CC2(C=C1)OCC(=O)N2c1nc(-c2cccc3ccccc23)nn1-c1ccccc1 [Compound 6a, 4-(3-(Naphthalen-1-yl)-1-phenyl-1H-1,2,4-triazol-5-yl)-1-oxa-4-azaspiro[4.5] deca-6,9-diene-3,8-dione]
toxicity to the major organ in mice ([1]; 20 mg/kg): no apparent toxicity
clinical signs in the eyes, skin, and fur ([1]; 40 mg/kg): no remarkable clinical signs
ascites at dissection [1, 7]: Ascites were detected
liver volume at dissection [1, 7]: decreased liver volume
gain of bodyweight ([1]; highest dose group (40 mg/kg)): lower than the other three groups
mortality ([1]; single dose 10, 20, 40 mg/kg i.p.): No mortality occurred
inhibition on the Janus kinases 2 [2]: weak inhibition
IC50 ([2]; Inhibitory effect (IC50) JAK2 Repeat 1, Repeat 1): 41.3 µM
IC50 ([2]; Inhibitory effect (IC50) JAK2 Repeat 2, Repeat 2): 76.6 µM
effect on MAPK10 [3]: did not have any significant effect
size of the spleen and liver [4]: enlarged
effect on AURKA [5]: did not have any significant effect
early and late apoptosis ([6]; MDA-MB-231, 1 μM): induced both early and late apoptosis
induction of cell apoptosis ([6]; MDA-MB-231, 48 h of treatment): induce cell apoptosis in a dose-dependent manner
